Test [1] in a line: Inhibition of human 20S proteasome chymotrypsin-like activity using Suc-Leu-Leu-Val-Tyr-AMC fluorogenic substrate by fluorimetry. In a few lines: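 IC50 values are the averages of three independent experiments.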
Test [2] relates to Human immunodeficiency virus 1. Briefly: Antiviral activity against drug-resistant HIV1 isolate. It counts as functional, organism-based.
Test [3] is filed under the species Homo sapiens. The experiment in a line: Inhibition of human 20S proteasome caspase-like activity using (Z)-LLE-bNA fluorogenic substrate by fluorimetry.
Test [4] relates to Human immunodeficiency virus 1. Briefly: Antiviral activity against HIV1. It counts as functional, organism-based.
Test [5] in a line: Inhibition of human 20S proteasome trypsin-like activity using Bz-VGR-AMC fluorogenic substrate by fluorimetry.
The species named for test [6] is Homo sapiens. Briefly: Ratio of LLM-F IC50 to compound IC50 for human 20S proteasome.
For test [7], the species on record is Homo sapiens. Briefly: Ratio of lactacystin IC50 to compound IC50 for human 20S proteasome.
The species entered for test [8] is Homo sapiens. Briefly: Ratio of bevirimat IC50 to compound IC50 for human 20S proteasome.

The record followed here is ChEMBL document CHEMBL1833848, “New betulinic acid derivatives as potent proteasome inhibitors” (Bioorg Med Chem Lett, 2011).

Calls of active or inactive are those of the source. No cut-off for these calls is given here. Where a SMILES comes first, the peptide text is derived from it.

As usually defined, the IC50 is the concentration at which inhibition is half-maximal. Higher therefore signals lower potency. On to `C=C(COCCC)[C@@H]1CC[C@]2(C(=O)N[C@@H](CC(C)C)C(=O)O)CC[C@]3(C)[C@H](CC[C@H]4C3(C)CC[C@H]3C(C)(C)[C@@H](O)CC[C@@]34C)[C@@H]12` (single isomer, unassigned), for which the IC50 in test [1] came out at 3.67 µM.
On the same count and under the same terms, for `C=C(C)[C@@H]1CC[C@]2(C(=O)O)CC[C@]3(C)[C@H](CC[C@H]4C3(C)CC[C@H]3C(C)(C)[C@@H](OC(=O)c5cccc(Br)c5)CC[C@@]34C)[C@@H]12` (single isomer, unassigned) the value was 7.05 µM.
The same measure, in the same setting: for `C=C(CBr)[C@@H]1CC[C@]2(C(=O)N[C@@H](CC(C)C)C(=O)O)CC[C@]3(C)[C@H](CC[C@H]4C3(C)CC[C@H]3C(C)(C)[C@@H](O)CC[C@@]34C)[C@@H]12` (single isomer, unassigned) the value was 5.85 µM.
By EC50 is commonly meant the midpoint of the concentration-response curve. A lower EC50 goes with higher potency in that assay. As to `C=C(C)[C@@H]1CC[C@]2(C(=O)O)CC[C@]3(C)[C@H](CC[C@@H]4[C@@]5(C)CC[C@H](OC(=O)CC(C)(C)C(=O)O)C(C)(C)[C@@H]5CC[C@]43C)[C@@H]12` [BEVIRIMAT], the EC50 in test [2] and in test [4] was under 10 nM each time. In the test listed under Homo sapiens [3], the inhibition result was “inactive”. Moreover, the IC50 was 9.2 µM in test [1] and 26.3 µM in test [5].
Regarding `C=C(C)[C@@H]1CC[C@]2(C(=O)NCCCCCCCC(=O)N[C@@H](CC(C)C)[C@H](O)CC(=O)O)CC[C@]3(C)[C@H](CC[C@H]4C3(C)CC[C@H]3C(C)(C)[C@@H](O)CC[C@@]34C)[C@@H]12` (single isomer, unassigned), the IC50 in test [1] was over 40 µM.
With `C=C(C)[C@@H]1CC[C@]2(C(=O)O)CC[C@]3(C)[C@H](CC[C@H]4C3(C)CC[C@H]3C(C)(C)[C@@H](OC(=O)c5cc(OC)c(OC)cc5OC)CC[C@@]34C)[C@@H]12` (single isomer, unassigned), the half-maximal inhibitory concentration (IC50) in test [1] is 10.9 µM.
For `C=C(C)[C@@H]1CC[C@]2(C(=O)O)CC[C@]3(C)[C@H](CC[C@H]4C3(C)CC[C@H]3C(C)(C)[C@@H](OC(=O)c5cc(OC)c(OC)c(OC)c5)CC[C@@]34C)[C@@H]12` (single isomer, unassigned), in test [1], the IC50 was over 40 µM.
In turn, `C=C(COCCc1ccc(F)cc1)[C@@H]1CC[C@]2(C(=O)N[C@@H](CC(C)C)C(=O)O)CC[C@]3(C)[C@H](CC[C@H]4C3(C)CC[C@H]3C(C)(C)[C@@H](O)CC[C@@]34C)[C@@H]12` (single isomer, unassigned) displayed an IC50 in test [1] of 2.4 µM.
In test [1], `C=C(COCC)[C@@H]1CC[C@]2(C(=O)N[C@@H](CC(C)C)C(=O)O)CC[C@]3(C)[C@H](CC[C@H]4C3(C)CC[C@H]3C(C)(C)[C@@H](O)CC[C@@]34C)[C@@H]12` (single isomer, unassigned) yielded an IC50 of 13.2 µM.
The same measure, in the same setting: the result for `C=C(C)[C@@H]1CC[C@]2(C(=O)O)CC[C@]3(C)[C@H](CC[C@H]4C3(C)CC[C@H]3C(C)(C)[C@@H](OC(=O)COCC(=O)O)CC[C@@]34C)[C@@H]12` (single isomer, unassigned) reads over 40 µM.
As to `C=C(C)[C@@H]1CC[C@]2(C(=O)N[C@@H](CC(C)C)C(=O)O)CC[C@]3(C)[C@H](CC[C@H]4C3(C)CC[C@H]3C(C)(C)[C@@H](O)CC[C@@]34C)[C@@H]12` (single isomer, unassigned), the IC50 in test [1] was over 40 µM.
`C=C(COCCc1ccc(OC)cc1)[C@@H]1CC[C@]2(C(=O)N[C@@H](CC(C)C)C(=O)O)CC[C@]3(C)[C@H](CC[C@H]4C3(C)CC[C@H]3C(C)(C)[C@@H](O)CC[C@@]34C)[C@@H]12` (single isomer, unassigned): in test [1], it took 3.34 µM to reach half-maximal inhibition (IC50).
On to `C=C(C)[C@@H]1CC[C@]2(C(=O)O)CC[C@]3(C)[C@H](CC[C@H]4C3(C)CC[C@H]3C(C)(C)[C@@H](OC(=O)c5ccc(OC)c(OC)c5)CC[C@@]34C)[C@@H]12` (single isomer, unassigned), for which the IC50 in test [1] was over 40 µM.
In test [1], `C=C(C)[C@@H]1CC[C@]2(C(=O)O)CC[C@]3(C)[C@H](CC[C@H]4C3(C)CC[C@H]3C(C)(C)[C@@H](OC(=O)c5ccccc5)CC[C@@]34C)[C@@H]12` (single isomer, unassigned) returned an IC50 of 11.1 µM.
On the same count and under the same terms, for `CSCC[C@@H](C=O)NC(=O)[C@H](CC(C)C)NC(=O)[C@H](CC(C)C)NC(C)=O` (Ac-Leu-Leu-Met-aldehyde) the value was 5.25 µM; for `C=C(COCCc1ccccc1)[C@@H]1CC[C@]2(C(=O)N[C@@H](CC(C)C)C(=O)O)CC[C@]3(C)[C@H](CC[C@H]4C3(C)CC[C@H]3C(C)(C)[C@@H](O)CC[C@@]34C)[C@@H]12` (single isomer, unassigned), 2.47 µM; for `C=C(C)[C@@H]1CC[C@]2(C(=O)O)CC[C@]3(C)[C@H](CC[C@H]4C3(C)CC[C@H]3C(C)(C)[C@@H](OC(=O)c5ccccc5Br)CC[C@@]34C)[C@@H]12` (single isomer, unassigned), 7.99 µM.
`C=C(C)[C@@H]1CC[C@]2(C(=O)O)CC[C@]3(C)[C@H](CC[C@H]4C3(C)CC[C@H]3C(C)(C)[C@@H](OC(=O)C5CC=CCC5C(=O)O)CC[C@@]34C)[C@@H]12` (single isomer, unassigned) gave an IC50 in test [1] of 2.96 µM.
For the molecule `C=C(COCCN1CCOCC1)[C@@H]1CC[C@]2(C(=O)N[C@@H](CC(C)C)C(=O)O)CC[C@]3(C)[C@H](CC[C@H]4C3(C)CC[C@H]3C(C)(C)[C@@H](O)CC[C@@]34C)[C@@H]12` (single isomer, unassigned), in test [1], half-maximal inhibition (IC50) required 3.13 µM.
In the case of `C=C(COCCc1ccc(Br)cc1)[C@@H]1CC[C@]2(C(=O)N[C@@H](CC(C)C)C(=O)O)CC[C@]3(C)[C@H](CC[C@H]4C3(C)CC[C@H]3C(C)(C)[C@@H](O)CC[C@@]34C)[C@@H]12` (single isomer, unassigned), the Ratio IC50 in the test listed under Homo sapiens [6] and in the test filed under Homo sapiens [7] was 3 throughout. This molecule also returned a half-inhibitory concentration (IC50) in test [1] of 1.56 µM.
In the case of `C=C(COCCc1ccc(Cl)cc1)[C@@H]1CC[C@]2(C(=O)N[C@@H](CC(C)C)C(=O)O)CC[C@]3(C)[C@H](CC[C@H]4C3(C)CC[C@H]3C(C)(C)[C@@H](O)CC[C@@]34C)[C@@H]12` (single isomer, unassigned), the Ratio IC50 in the test filed under Homo sapiens [6] and in the test listed under Homo sapiens [7] was 3 in each case. The molecule also showed an IC50 in test [1] of 1.8 µM.
As to `C=C(C)[C@@H]1CC[C@]2(C(=O)O)CC[C@]3(C)[C@H](CC[C@H]4C3(C)CC[C@H]3C(C)(C)[C@@H](OC(=O)c5ccc6c(c5)OCO6)CC[C@@]34C)[C@@H]12` (single isomer, unassigned), the IC50 in test [1] was over 40 µM.
In turn, `C=C(C)[C@@H]1CC[C@]2(C(=O)O)CC[C@]3(C)[C@H](CC[C@H]4C3(C)CC[C@H]3C(C)(C)[C@@H](OC(=O)c5ccc(Br)cc5)CC[C@@]34C)[C@@H]12` (single isomer, unassigned) registered an IC50 in test [1] of over 40 µM.
On to `C=C(C)[C@@H]1CC[C@]2(C(=O)O)CC[C@]3(C)[C@H](CC[C@H]4C3(C)CC[C@H]3C(C)(C)[C@@H](OC(=O)Cc5cccc(CC(=O)O)c5)CC[C@@]34C)[C@@H]12` (single isomer, unassigned), for which the Ratio IC50 in the test filed under Homo sapiens [6] came to 4; in the test listed under Homo sapiens [8], 6; in the test listed under Homo sapiens [7], 4. This molecule also displayed an IC50 in test [1] of 1.42 µM.
